In series [1] the test system is Human immunodeficiency virus 1. The series is described as follows: Antiviral activity against HIV1 subtype G isolate JV1083 infected in human PBMC after 48 to 72 hrs by MTS assay. To be noted: Human immunodeficiency virus 1, isolate JV1083.
Series [2] is described as follows: Cytotoxicity against human HuH7 cells after 24 hrs by XTT assay. It counts as cell-based. To be noted: huh-7, 24 h. In a few lines: (§1)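 Six-concentration growth-inhibition test: 10 to 0.032 μM for the prodrug and TDF, up to 100 μM for TFV, with Triton X-100 run in parallel. Cell lines were split 1:2 the day before and seeded at 5 × 10^3 to 2 × 10^4 cells/well, with adherent lines left overnight. Dendritic cells were derived with GM-CSF/IL-4 for 7 days, then LPS 10 ng/ml for 2 days. Viability was read by XTT.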
Background: Tetrazolium dyes change colour on reduction, which living cells bring about.

Series [3] in a line: Cytotoxicity against human ME180 cells after 24 hrs by XTT assay. The class given is cell-based. To be noted: me-180, 24 h. In a few lines: as §1
In series [4] the test system is Human immunodeficiency virus 1. Kind of series: Antiviral activity against HIV1 subtype A isolate 92RW009 infected in human PBMC after 48 to 72 hrs by MTS assay. To be noted: Human immunodeficiency virus 1, isolate 92RW009. It counts as functional, organism-based. In a few lines: (§2)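 Fresh donor PBMCs, HIV- and HBV-seronegative, were stimulated with 4 μg/ml PHA for 48 to 72 h and kept on 20 U/ml rhIL-2. Cells pooled from at least two donors were seeded at 5 × 10^4 per well and infected at MOI ~0.1. Nine compound concentrations were run in triplicate wells for 7 days.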

Series [5] has as its system PBMC. Kind of series: Cellular uptake in human PBMC at 1 uM assessed as TFV-monophosphate level after 24 hrs by MS/MS analysis. It counts as ADME, cell-based. In a few lines: (§3)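 Human PBMCs, unstimulated or PHA/IL-2-stimulated, at 2 × 10^6 cells/ml in RPMI 1640 with 15% FBS, exposed 24 h at 37°C to final 0.01, 0.1, 1.0 or 10 μM of the prodrug, or 1.0 or 10 μM tenofovir. After cold saline washes the cells were counted and 1 × 10^7-cell pellets made. TFV, TFV-MP and TFV-PP were measured by ion-pairing LC with positive-ion electrospray MS as pmol/10^6 cells.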

Series [6] deals with PBMC. The series is described as follows: Cytotoxicity against PHA/IL-2-stimulated human PBMC after 24 hrs by XTT assay. The class given is cell-based. In a few lines:
as §1

Series [7] concerns PBMC. The series is described as follows: Cellular uptake in PHA/IL-2-stimulated human PBMC at 1 uM assessed as TFV-diphosphate level after 24 hrs by MS/MS analysis. It counts as ADME, cell-based. In a few lines: (§4)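 PHA-stimulated (4 μg/ml PHA, 48 to 72 h; 20 U/ml rhIL-2) human PBMCs at 2 × 10^6 cells/ml in RPMI 1640 with 15% FBS, given tenofovir or prodrug (final 0.01 to 10 μM) for 24 h at 37°C. Cells washed three times in cold 0.9% NaCl, counted, and 1 × 10^7 cell aliquots pelleted. TFV, TFV-MP and TFV-PP were separated by ion-pairing reverse-phase LC and detected by positive-ion electrospray MS. Output is pmol per 10^6 cells.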

In series [8] the test system is Human immunodeficiency virus 1. The series is described as follows: Antiviral activity against HIV1 group O isolate BCF02 infected in human PBMC after 48 to 72 hrs by MTS assay. It counts as functional, organism-based. To be noted: Human immunodeficiency virus 1, isolate BCF02. In a few lines:
as §2

Series [9] deals with Human immunodeficiency virus 1. Kind of series: Antiviral activity against HIV1 subtype F isolate 93BR020 infected in human PBMC after 48 to 72 hrs by MTS assay. To be noted: Human immunodeficiency virus 1, isolate 93BR020. It counts as functional, organism-based. In a few lines:
as §2

For series [10], the system named is Human immunodeficiency virus 1. The series is described as follows: Antiviral activity against HIV1 subtype E isolate CMU08 infected in human PBMC after 48 to 72 hrs by MTS assay. The class given is functional, organism-based. To be noted: Human immunodeficiency virus 1, isolate CMU08. In a few lines:
as §2

The test system of series [11] is Human immunodeficiency virus 1. The series is described as follows: Antiviral activity against HIV1 subtype G isolate RU132 infected in human PBMC after 48 to 72 hrs by MTS assay. The class given is functional, organism-based. To be noted: Human immunodeficiency virus 1, isolate RU132. In a few lines:
as §2

The test system of series [12] is Human immunodeficiency virus 1. Kind of series: Antiviral activity against HIV1 subtype D isolate 92UG001 infected in human PBMC after 48 to 72 hrs by MTS assay. The class given is functional, organism-based. To be noted: Human immunodeficiency virus 1, isolate 92UG001. In a few lines:
as §2

Series [13] has as its system Human immunodeficiency virus 1. The series is described as follows: Antiviral activity against HIV1 NL 4-3 expressing wild type reverse transcriptase infected in human PBMC by ELISA. To be noted: Human immunodeficiency virus 1, NL 4-3. It counts as functional, organism-based. In a few lines:
as §2

Series [14] relates to Human immunodeficiency virus 1. The series is described as follows: Antiviral activity against HIV1 subtype G isolate G3 infected in human PBMC after 48 to 72 hrs by MTS assay. It counts as functional, organism-based. To be noted: Human immunodeficiency virus 1, isolate G3. In a few lines:
as §2

In series [15] the test system is Human immunodeficiency virus 1. The series is described as follows: Antiviral activity against HIV1 subtype C isolate 92BR025 infected in human PBMC after 48 to 72 hrs by MTS assay. It counts as functional, organism-based. To be noted: Human immunodeficiency virus 1, isolate 92BR025. In a few lines:
as §2

The subject of series [16] is Human immunodeficiency virus 1. The series is described as follows: Antiviral activity against HIV1 subtype E isolate 93TH073 infected in human PBMC after 48 to 72 hrs by MTS assay. The class given is functional, organism-based. To be noted: Human immunodeficiency virus 1, isolate 93TH073. The method, boiled down:
as §2

The test system of series [17] is Human immunodeficiency virus 1. Kind of series: Antiviral activity against HIV1 8415-2 harboring reverse transcriptase 65R/184V mutant gene infected in human PBMC by ELISA. The class given is functional, organism-based. To be noted: Human immunodeficiency virus 1, 8415-2. In a few lines:
(§5)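 Fresh PBMCs pooled from at least two HIV- and HBV-seronegative donors, stimulated with PHA 4 μg/ml for 48–72 h and kept in rhIL-2 20 U/ml. Seeded at 5 × 10^4 cells/well and infected with RT-mutant HIV-1 clones at MOI ~0.1. Nine compound concentrations, triplicate wells, 7-day incubation. EC50 reported as mean ± SD of one to three independent experiments.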
A general note: An ELISA detects its analyte on a solid surface through an enzyme-linked reagent.

The subject of the next series is HepG2. Kind of series: Cytotoxicity against human HepG2 cells after 24 hrs by XTT assay. The class given is cell-based. To be noted: hepg2, 24 h. The method, boiled down: as §1
The test system of the next series is CEM-SS. Kind of series: Cytotoxicity against human CEM-SS cells after 24 hrs by XTT assay. It counts as cell-based. In a few lines: as §1
Series [18] concerns PBMC. The series is described as follows: Cellular uptake in PHA/IL-2-stimulated human PBMC at 1 uM assessed as TFV-monophosphate level after 24 hrs by MS/MS analysis. It counts as ADME, cell-based. In a few lines: as §4
Series [19] has as its system Human immunodeficiency virus 1. The series is described as follows: Antiviral activity against HIV1 subtype F isolate 93BR019 infected in human PBMC after 48 to 72 hrs by MTS assay. It counts as functional, organism-based. To be noted: Human immunodeficiency virus 1, isolate 93BR019. In a few lines:
as §2

Series [20] relates to Human immunodeficiency virus 2. Kind of series: Antiviral activity against HIV2 isolate CDC310342 infected in human PBMC after 48 to 72 hrs by MTS assay. It counts as functional, organism-based. To be noted: Human immunodeficiency virus 2, isolate CDC310342. In a few lines: as §2
Series [21] deals with Human immunodeficiency virus 1. The series is described as follows: Antiviral activity against HIV1 1617-1 harboring reverse transcriptase 69K/70G/75I/77L/116Y/151M/184V mutant gene infected in human PBMC by ELISA. It counts as functional, organism-based. To be noted: Human immunodeficiency virus 1, 1617-1. In a few lines:
as §5

The test system of series [22] is PBMC. The series is described as follows: Cellular uptake in human PBMC at 10 uM assessed as TFV-diphosphate after 24 hrs by MS/MS analysis. It counts as ADME, cell-based. The method, boiled down:
as §3

Series [23] deals with Human immunodeficiency virus 1. Kind of series: Antiviral activity against HIV1 subtype F isolate 93BR029 infected in human PBMC after 48 to 72 hrs by MTS assay. It counts as functional, organism-based. To be noted: Human immunodeficiency virus 1, isolate 93BR029. The method, boiled down: as §2
The subject of series [24] is Human immunodeficiency virus 1. The series is described as follows: Antiviral activity against HIV1 subtype E isolate CMU06 infected in human PBMC after 48 to 72 hrs by MTS assay. To be noted: Human immunodeficiency virus 1, isolate CMU06. The class given is functional, organism-based. In a few lines: as §2
For series [25], the system named is PBMC. Kind of series: Cellular uptake in human PBMC at 10 uM assessed as TFV-monophosphate after 24 hrs by MS/MS analysis. The class given is ADME, cell-based. In a few lines:
as §3

Series [26] is described as follows: Cytotoxicity against human MDM up to 1000 nM by MTS assay. The class given is cell-based.

The source of these data is ChEMBL document CHEMBL1629690, “Development of hexadecyloxypropyl tenofovir (CMX157) for treatment of infection caused by wild-type and nucleoside/nucleotide-resistant HIV” (Antimicrob Agents Chemother, 2010).

Each structure is given as a SMILES string.

What is called EC50 is the midpoint of the concentration-response curve. For `CCCCCCCCCCCCCCCCOCCCOP(=O)(O)CO[C@H](C)Cn1cnc2c(N)ncnc21` [TENOFOVIR EXALIDEX], the EC50 in [1] was 2.2 nM; in [4], 3.3 nM; in series [8], 5 nM; in [9] it was 2.7 nM; in series [10], 2.3 nM; in series [11] it was 2.2 nM. Moreover, the concentration for a half-maximal effect (EC50) is 2.1 nM in [12]; 1.5 nM in series [13]; 2.2 nM in [14]; 2.8 nM in [15]; 2.3 nM in series [16]; 1.8 nM in series [17]. Also, the concentration giving a half-maximal response (EC50) turned out to be 2.7 nM in series [19]; 3.5 nM in series [20]; 5 nM in [21]; 2.7 nM in series [23]; 2.3 nM in [24]. In addition, the Activity entry (in series [2]; in [3]; in the series on PBMC [6]; in the series on HepG2; in the series with CEM-SS; in series [26]) was “Non-toxic” each time. For the same molecule, the Drug uptake in the series on PBMC [5] amounted to 0.05 pmol/10^6 cells; with PBMC [7], 1.7 pmol/10^6 cells; in the series with PBMC [18], 0.3 pmol/10^6 cells; in the series on PBMC [22] it was 1.1 pmol/10^6 cells; in the series on PBMC [25], 0.12 pmol/10^6 cells.
`C[C@H](Cn1cnc2c(N)ncnc21)OCP(=O)(O)O` [TENOFOVIR ANHYDROUS]: the Activity result (in [2]; in series [3]; in the series on PBMC [6]; in the series on HepG2; with CEM-SS) was “Non-toxic” in each case. The Drug uptake result was “BLD” in the series on PBMC [5] (BLD = below limit of detection); 0.05 pmol/10^6 cells in the series on PBMC [7]; “BLD” in the series on PBMC [18] (BLD = below limit of detection); 0.15 pmol/10^6 cells with PBMC [22]; 0.05 pmol/10^6 cells with PBMC [25]. Also, the values for the EC50 in [13], in series [17] and in series [21] were 300 nM, 1000 nM and more than 6500 nM, respectively.
Regarding `Cc1cn([C@H]2C[C@H](N=[N+]=[N-])[C@@H](CO)O2)c(=O)[nH]c1=O` [ZIDOVUDINE], the 50% effective concentration (EC50) in series [1] was 4.7 nM; in series [4], 14 nM; in series [8], 1.7 nM; in [9] it was 9.6 nM; in series [10], 5.5 nM; in [11], 4.7 nM. For the same molecule, the concentration for a half-maximal effect (EC50) in series [12] is 6.3 nM; in [13], 0.53 nM; in series [14], 4.7 nM; in series [15], 4.9 nM; in [16], 5.5 nM; in series [17], 1.8 nM. The EC50 in series [19] was 9.6 nM; in series [20], 9.3 nM; in series [21] it was more than 340 nM; in series [23] it was 9.6 nM; in [24] it was 5.5 nM. In addition, in series [26], the Activity entry is on record as “Non-toxic”.
